Reference: publication PMC4889517 (Nanomedicine : nanotechnology, biology, and medicine, 2016)
Entries after “also recorded” stand apart in the source; their conditions may differ.

Experiments:
PC-3 cells = assay: Annexin V and PI staining by flow cytometry; type: cell-based, human; settings: PC-3, 48 hr; free IPA-3 20-30 μM
Method in brief: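 PC-3 cells (F12K, 10% FBS, 37°C, 5% CO₂) were grown 24 h, then exposed to free test compound, liposomal test compound or empty liposomes. After treatment they were PBS-washed twice and stained for 10 min with annexin V-FITC and PI in HEPES binding buffer (140 mM NaCl, 1.8 mM CaCl2, pH 7.4). Cells were washed three times, scraped off, and 10,000 events counted by flow cytometry. Mean ± SEM of percent stained cells.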

[1] = test system: human prostate cancer PC-3, LNCaP and DU-145 cells; assay: MTT staining cytotoxicity in prostate cancer cell lines; type: cell-based; settings: concentrations of 5-30 μM; 24, 48, 72 hrs
LNCaP cells = assay: MTT staining cytotoxicity, LNCaP; type: cell-based, human; settings: read-out: IC50 (MTT)
Method in brief: (§1)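 Cells were seeded at 5 × 10⁴ cells/ml (DU-145 in EMEM, LNCaP in RPMI, 10% FBS) and allowed to attach for 24 h. Free test compound was given at 1.56–50 μM, with DMSO and empty liposome controls, for 24, 48 or 72 h. MTT (0.25 mg/ml final) was added for 2 h at 37°C, formazan dissolved in DMSO, and absorbance read at 590 nm. IC50 came from the concentration-effect curve. Triplicates, n = 3.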

[2] = test system: PC-3 cell tumor xenografts; assay: TUNEL assay of apoptosis in tumor xenograft sections; type: in vivo, athymic nude mice; settings: 5 mg/kg i.p., 2 days/week, day 25
Method in brief: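 PC-3 xenografts were collected on day 25, after 18 days of i.p. dosing twice weekly at 5 mg/kg, with DMSO and empty liposome controls. Frozen sections were fixed in 2% paraformaldehyde (4°C, 30 min) and permeabilized in ethanol:acetic acid 2:1. They were labeled with fluorescein-12-dUTP by terminal deoxynucleotidyl transferase and counterstained with DAPI. TUNEL-positive cells were counted by fluorescence microscopy (n = 4).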

[3] = Body weight of tumor bearing mice; type: in vivo, athymic nude mice; settings: 5 mg/kg i.p., 2 days/week, after 25 days
Method in brief: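 Athymic nude mice carried SC PC-3 xenografts and were dosed i.p. twice weekly from day 7. Groups were free or liposomal test compound at 5 mg/kg, DMSO, or empty liposomes. Body weight was recorded on day 25 after implantation, which was day 18 of treatment. Mean ± SEM.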

MDA-231 = assay: MTT staining cytotoxicity, MDA-231; type: cell-based, human; settings: read-out: IC50 (MTT)
DU-145 cells = assay: MTT staining cytotoxicity, DU-145; type: cell-based, human
Method in brief: as §1

MCF-7 = assay: MTT staining cytotoxicity, MCF-7; type: cell-based, human; settings: read-out: IC50 (MTT)
[4] = free form, rapid metabolism ref 10; cited from earlier work
[5] = test system: PC-3 cell tumor xenografts; assay: In vivo prostate tumor xenograft growth; set-up: species or system athymic nude mice; settings: 5 mg/kg i.p., 2 days/week from day 7 to day 25
Method in brief: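 Male athymic nude mice, 6-8 weeks old (n = 5-6), received 3 million PC-3 cells in sterile saline SC. From day 7, dosing was i.p. twice weekly: free or sterically stabilized liposomal test compound at 5 mg/kg, with DMSO or empty liposome controls. Calipers were used on days 7, 14, 21 and 25, with volume = ½[length × width²]. Tumors were excised and weighed on day 25.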

prostate tumor xenograft = settings: daily administration ref 8; cited from earlier work

Oc1ccc2ccccc2c1SSc1c(O)ccc2ccccc12 [IPA-3]
percent cells staining positive for annexin V alone (PC-3 cells): significantly increased
percent cells staining positive for both annexin V and PI (PC-3 cells): significantly increased
effect on MTT staining [1]: concentration- and time-dependent decreases in MTT staining
IC50 (LNCaP cells): 10 µM
number of apoptotic (TUNEL positive) cells per field compared to control groups [2]: significant increases
effect on body weight of mice [3]: no significant effect
IC50 (MDA-231): 8 µM
susceptibility to toxicity (MTT staining) (DU-145 cells; DU-145 compared to PC-3 and LNCaP cells): less susceptible
IC50 (DU-145 cells; read-out: IC50 (MTT), DU-145): ~32 µM
IC50 (MCF-7): 25 µM
half-life in vivo [4]: very short
PC-3 cell tumor xenograft growth [5]: ineffective; also recorded: did not have a significant effect
prostate tumor xenograft growth (prostate tumor xenograft): reduced
